Measurements reported in ChEMBL document CHEMBL1144142, “Lyso-PAF analogues and lysophosphatidylcholines from the marine sponge Spirastrella abata as inhibitors of cholesterol biosynthesis” (J Nat Prod, 1999).
≈ marks a conversion by molar mass, not a printed value. Calls of active or inactive are those of the source. The calls are words filed in the database; no cut-off is given here.

Columns and labels:
Format in all cases: functional, cell-based
[1] = (§1) Inhibition of cholesterol biosynthesis in human chang liver cells assessed as conversion of lanosterol into cholesterol
Method in brief: (§2)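 Chang liver cells (ATCC CCL 13) seeded at 5×10^4 per 15-mm dish in MEM + 10% FBS; on day 2 washed, held 4 h in serum-free Hepatozyme-SFM, pretreated 2 h with compound, then labeled acetate (2.5 μCi/well) for 2 h. Cells lysed in 0.1 N NaOH, saponified (6% KOH/MeOH), nonsaponifiable lipids extracted in n-hexane, separated by TLC (C6H6-Me2CO 19:1), radioactive spots quantified by phosphor imaging.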

[2] = test system: chang liver; test: as §1; method in brief: as §2
[3] = test system: chang liver; test: Inhibition of cholesterol biosynthesis in human chang liver cells assessed as suppression of lanosterol; method in brief: as §2
[4] = test system: chang liver; test: Inhibition of cholesterol biosynthesis in human chang liver cells assessed as suppression of cholesterol level; method in brief: as §2

Structure (SMILES)	IC50 [1] [µg/mL]	Activity [2]	Activity [3]	Activity [4]
CCCCCC/C=C\CCCCCCCCCCOC[C@@H](O)COP(=O)([O-])OCC[N+](C)(C)C	125 (≈ 246 µM)	Dose-dependent effect	–	–
CCCCCCCCCCCCCC/C=C\CCOC[C@@H](O)COP(=O)([O-])OCC[N+](C)(C)C	174 (≈ 343 µM)	Dose-dependent effect	–	–
CCCCCC/C=C\CCCCCCCCCCCC(=O)OC[C@@H](O)COP(=O)([O-])OCC[N+](C)(C)C	21 (≈ 38.2 µM)	Dose-dependent effect	–	–
CC(C)CCCCCCCCCCCCCCOC[C@@H](O)COP(=O)([O-])OCC[N+](C)(C)C	320 (≈ 646 µM)	Dose-dependent effect	–	–
CC[C@H](C)C(=O)O[C@H]1CCC=C2C=C[C@H](C)[C@H](CC[C@@H]3C[C@@H](O)CC(=O)O3)[C@H]21	–	–	Active	Active
CCCCCCCCCCCCCCCCOC[C@@H](O)COP(=O)([O-])OCC[N+](C)(C)C	422 (≈ 876 µM)	Dose-dependent effect	–	–
CCCCCCC1CC1CCCCCCCCCC(=O)OC[C@@H](O)COP(=O)([O-])OCC[N+](C)(C)C (some centres not stated)	60 (≈ 112 µM)	Dose-dependent effect	inactive	–
CCCCCCCCCCCCC/C=C\CCCOC[C@@H](O)COP(=O)([O-])OCC[N+](C)(C)C	121 (≈ 238 µM)	Dose-dependent effect	–	–
